In ChEMBL document CHEMBL5257104, “Identification of a novel spirocyclic Nek2 inhibitor using high throughput virtual screening” (Bioorg Med Chem Lett, 2023):
Active and inactive are the calls of the source. The rule behind the calls is not given here.

What was measured:
[1] = target: T1, Serine/threonine-protein kinase Nek2 (Homo sapiens, UniProt P51955); assay: Inhibition of human recombinant Nek2 in presence of 50 uM ATP by ADP-Glo kinase assay
T1 sequence (P51955 whole entry): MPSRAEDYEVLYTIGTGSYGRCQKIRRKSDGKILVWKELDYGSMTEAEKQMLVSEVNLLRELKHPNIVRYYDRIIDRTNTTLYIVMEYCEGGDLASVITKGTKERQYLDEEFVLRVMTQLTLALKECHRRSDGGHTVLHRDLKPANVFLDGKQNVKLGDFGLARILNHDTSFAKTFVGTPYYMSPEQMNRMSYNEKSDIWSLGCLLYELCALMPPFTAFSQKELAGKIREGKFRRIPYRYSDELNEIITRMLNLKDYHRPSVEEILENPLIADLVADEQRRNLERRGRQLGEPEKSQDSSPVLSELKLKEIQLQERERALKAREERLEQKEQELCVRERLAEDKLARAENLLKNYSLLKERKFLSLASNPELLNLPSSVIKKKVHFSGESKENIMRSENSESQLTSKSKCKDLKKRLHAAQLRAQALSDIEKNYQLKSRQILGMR
How it was run: (§1)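 Kinase activity was measured at 50 μM ATP using recombinant enzyme. A concentration-response curve was generated for each kinase, and IC50 was obtained by fitting the data.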

[2] = target: T1, Serine/threonine-protein kinase Nek2; assay: Inhibition of human recombinant Nek2 in presence of 150 uM ATP by ADP-Glo kinase assay
How it was run: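 Recombinant human Nek2 kinase activity assay run with ATP raised threefold, from the standard 50 μM to 150 μM. Inhibitor tested over a concentration series, and IC50 obtained by fitting the concentration-response curve.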

A549 [3] = assay: Cytotoxicity against human A549 cells assessed as inhibition of cell growth by MTT assay; assay type: functional, cell-based
How it was run: (§2)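 Cell viability read by MTT assay across a range of concentrations. EC50 taken from the dose-response curve. See Supporting Information, Section III, for details not given here.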

MDA-MB-231 = assay: Cytotoxicity against human MDA-MB-231 cells assessed as inhibition of cell growth by MTT assay; assay type: functional, cell-based; how it was run: as §2
[4] = target: Cyclin-dependent kinase 1 (Homo sapiens, UniProt P06493); assay: Inhibition of CDK1 (unknown origin); how it was run: as §1
Sequence of Cyclin-dependent kinase 1 (P06493 whole entry): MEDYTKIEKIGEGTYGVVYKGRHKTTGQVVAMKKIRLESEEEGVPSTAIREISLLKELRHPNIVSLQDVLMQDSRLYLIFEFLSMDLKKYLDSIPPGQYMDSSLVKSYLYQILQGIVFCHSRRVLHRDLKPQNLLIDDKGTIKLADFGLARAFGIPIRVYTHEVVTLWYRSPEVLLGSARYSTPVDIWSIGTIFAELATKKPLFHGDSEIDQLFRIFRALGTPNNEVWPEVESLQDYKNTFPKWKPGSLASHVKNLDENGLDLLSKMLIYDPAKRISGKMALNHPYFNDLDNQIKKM

[5] = target: Serine/threonine-protein kinase Nek7 (Homo sapiens, UniProt Q8TDX7); assay: Inhibition of Nek7 (unknown origin); how it was run: as §1
Sequence of Serine/threonine-protein kinase Nek7 (Q8TDX7 whole entry): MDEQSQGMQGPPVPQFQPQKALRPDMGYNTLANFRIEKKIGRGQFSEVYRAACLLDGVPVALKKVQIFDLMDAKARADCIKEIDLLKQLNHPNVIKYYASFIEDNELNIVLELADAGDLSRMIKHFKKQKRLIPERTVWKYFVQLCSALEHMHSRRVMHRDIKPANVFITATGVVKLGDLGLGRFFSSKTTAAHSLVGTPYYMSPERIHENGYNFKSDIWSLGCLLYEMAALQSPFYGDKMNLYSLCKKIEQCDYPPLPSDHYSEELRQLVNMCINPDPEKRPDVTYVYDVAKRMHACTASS

A549 [6] = assay: Antimigratory activity against human A549 cells at 50 to 100 uM by wound healing assay; assay type: functional, cell-based; conditions: dose 50-100 µM
How it was run: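 A549 monolayers were scratched and treated. Migration was judged by imaging wound boundaries at the initial scratch (t = 0) and at 24 hr post-treatment, compared with vehicle control.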

[7] = target: Serine/threonine-protein kinase PLK1 (Homo sapiens, UniProt P53350); assay: Inhibition of Plk1 (unknown origin); how it was run: as §1
Sequence of Serine/threonine-protein kinase PLK1 (P53350 whole entry): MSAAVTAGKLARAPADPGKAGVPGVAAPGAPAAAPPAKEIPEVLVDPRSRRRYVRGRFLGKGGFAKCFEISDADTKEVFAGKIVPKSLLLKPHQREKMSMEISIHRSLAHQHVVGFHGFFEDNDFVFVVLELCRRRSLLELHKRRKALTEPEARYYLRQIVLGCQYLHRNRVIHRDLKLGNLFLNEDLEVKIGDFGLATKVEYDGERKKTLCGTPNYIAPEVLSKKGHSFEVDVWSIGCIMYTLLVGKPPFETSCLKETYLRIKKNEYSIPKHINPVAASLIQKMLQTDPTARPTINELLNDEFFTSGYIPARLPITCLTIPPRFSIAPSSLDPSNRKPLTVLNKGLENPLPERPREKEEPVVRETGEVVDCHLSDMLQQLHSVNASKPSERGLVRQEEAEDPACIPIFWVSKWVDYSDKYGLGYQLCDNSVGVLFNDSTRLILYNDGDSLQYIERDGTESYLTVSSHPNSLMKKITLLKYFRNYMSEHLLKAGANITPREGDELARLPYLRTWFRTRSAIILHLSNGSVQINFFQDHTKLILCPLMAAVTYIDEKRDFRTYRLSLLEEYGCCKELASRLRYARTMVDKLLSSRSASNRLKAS

Aurora kinase A = target: T2, Aurora kinase A (Homo sapiens, UniProt O14965); assay: Inhibition of Aurora A (unknown origin); how it was run: as §1
T2 sequence (O14965 whole entry): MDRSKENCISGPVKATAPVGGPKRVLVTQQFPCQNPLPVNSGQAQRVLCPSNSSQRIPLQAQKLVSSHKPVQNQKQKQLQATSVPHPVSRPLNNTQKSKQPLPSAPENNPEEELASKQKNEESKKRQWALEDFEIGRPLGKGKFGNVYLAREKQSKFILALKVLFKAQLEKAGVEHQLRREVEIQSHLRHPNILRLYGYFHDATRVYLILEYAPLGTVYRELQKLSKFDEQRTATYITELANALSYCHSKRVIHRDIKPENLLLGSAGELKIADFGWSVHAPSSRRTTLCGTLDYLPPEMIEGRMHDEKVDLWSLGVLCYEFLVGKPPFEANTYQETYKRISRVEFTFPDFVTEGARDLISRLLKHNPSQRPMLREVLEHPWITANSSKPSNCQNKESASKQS

A549 [8] = assay: Inhibition of Akt phosphorylation at S473 residue in human A549 cells by Western blotting analysis; assay type: cell-based; conditions: dose 5-20 µM
How it was run: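 A549 cells were treated for 24 h across several concentrations. Ser-473 phospho-Akt was detected by Western blot with GAPDH as the loading control. DMSO served as vehicle control and a reference Nek2 inhibitor as positive control.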

| IC50 [1] [µM] | SMILES | other results |
| --- | --- | --- |
| 58.1 | CN1CCC2(CC1)NCC(=O)N2 | – |
| 4.9 | Cc1ccc(C2=NC3(CCN(S(C)(=O)=O)CC3)NC2=O)cc1 | – |
| 32.1 | CS(=O)(=O)N1CCC2(CC1)NCC(=O)N2 | – |
| 32.5 | O=C1CNC2(CCNCC2)N1 | – |
| 9.3 | O=C1NC2(CCN(S(=O)(=O)c3ccccc3)CC2)N=C1c1ccc(Br)cc1 | – |
| 9.8 | Cc1cc(C)c(S(=O)(=O)N2CCC3(CC2)N=C(c2ccc(Br)cc2)C(=O)N3)c(C)c1 | – |
| 3.2 | Cc1ccc(C2=NC3(CCN(S(C)(=O)=O)CC3)NC2=O)cc1C | – |
| 5 | CC(C)(C)c1ccc(S(=O)(=O)N2CCC3(CC2)N=C(c2ccc(Br)cc2)C(=O)N3)cc1 | – |
| 9.2 | O=C1NC2(CCN(C(=O)c3ccccc3)CC2)N=C1c1ccc(Br)cc1 | – |
| 8.1 | O=C1NC2(CCN(S(=O)(=O)c3ccccc3)CC2)N=C1c1ccccc1 | – |
| 6 | O=C1NC2(CCN(S(=O)(=O)c3ccccc3)CC2)N=C1c1ccc(Cl)cc1 | – |
| 6.8 | O=C1NC2(CCN(S(=O)(=O)Cc3ccccc3)CC2)N=C1c1ccc(Br)cc1 | – |
| 8.7 | CC(C)(C)c1ccc(C2=NC3(CCN(S(C)(=O)=O)CC3)NC2=O)cc1 | – |
| 12.3 | Cc1ccc(S(=O)(=O)N2CCC3(CC2)N=C(c2ccc(Br)cc2)C(=O)N3)cc1C | – |
| 4.5 | O=C1NC2(CCN(S(=O)(=O)c3ccccc3)CC2)N=C1c1ccc(F)cc1 | – |
| 2.4 | CS(=O)(=O)N1CCC2(CC1)N=C(c1ccc(Br)cc1)C(=O)N2 | IC50 [2]: 17.1 µM; IC50 (A549 [3]): 22.7 µM; IC50 (MDA-MB-231): 18.1 µM; IC50 [4]: 29.3 µM; IC50 [5]: 28.8 µM; Activity (A549 [6]): Active; IC50 [7]: 20.4 µM; IC50 (Aurora kinase A): 21.3 µM; inhibition (A549 [8]): Dose-Dependent Effect |
| 5.6 | O=C1NC2(CCN(S(=O)(=O)c3cccs3)CC2)N=C1c1ccc(Br)cc1 | – |
| 14.6 | CCOC(=O)c1ccc(S(=O)(=O)N2CCC3(CC2)N=C(c2ccc(Br)cc2)C(=O)N3)cc1 | – |
